Screening data as filed in PubChem.
Only a selection was taken, and hits are over-represented in it overall.
CHOP inh = blocks CHOP induction under ER stress; CHO-K1 CHOP-promoter luciferase, tunicamycin-induced, 15-18 h; AID 2732; 220,000 tested, 3.8% active; inhibition, % at 10 µM;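 active means compounds that reduced the stress-induced luciferase reporter signal by more than about 70% of percent inhibition, limit read from the data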;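 further: 0% = tunicamycin plus vehicle and 100% = wells without tunicamycin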
GAA850 FXN act = frataxin GAA850 promoter activation | HEK293 lucGAA850 FXN promoter luciferase reporter, 24 h; percent of 10 µM SAHA response | activation, % at 6 µM | 360,000 tested, 0.56% active;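 active means activation above the average of all compounds screened plus 3 SD, cutoff fixed separately per campaign, cut at about 7.5% in these data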;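 further: 0% = DMSO wells and 100% = 10 µM SAHA wells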
UPR CHOP act = activators of apoptotic arm of unfolded protein response (CHOP); CHO-CHOP luciferase reporter, UPR activation, luminescence; percent of tunicamycin response over DMSO baseline; activation, % at 10 µM; AID 449763; 330,000 tested, 0.34% active;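 active means at 10 µM dose, activation of 40% or more, normalized to positive control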;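 further: 100% = tunicamycin at 10 µg/mL and 0% = DMSO alone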
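measured by = luciferase luminescence | assay system = CHO-CHOP cells, stable luciferase reporter of PERK-eIF2a-CHOP signalling | amount = 500 reporter cells seeded per well | timing = 6 h compound exposure at 37 °C after overnight seeding | controls = positive tunicamycin 10 µg/mL, negative DMSO alone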
XBP1 UPR activ = activators of adaptive arm of unfolded protein response (XBP1); CHO-XBP1 luciferase reporter, IRE1-XBP1 UPR activation, luminescence; percent of tunicamycin response, DMSO as zero; activation, % at 20 µM; 330,000 tested, 0.33% active; AID 463104;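 active means versus positive control, 20 µM dose yields 30% or more activation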;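 further: 100% = tunicamycin at 10 µg/mL and 0% = DMSO only wells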
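Assay system: IRE1-XBP1 luciferase reporter CHO line. Input: 1000 cells/well. Buffer or medium: F12 with 10% serum. Doses: 20 µM, 1% DMSO. Times: overnight seeding at 37 °C, 6 h compound treatment at 37 °C. Technique: Steady-Glo luciferase glow luminescence, 10 min after reagent addition.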
UPR CHOP confirm = confirmation of apoptotic unfolded protein response (CHOP) activators | shares compounds with UPR CHOP act | CHO-CHOP cells, CHOP-luciferase reporter luminescence; percent of tunicamycin response, DMSO as zero | activation, % at 10 µM | 1,000 tested, 64% active | AID 463112; in the data active means activation above about 33%;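 further: 0% = DMSO wells and 100% = tunicamycin 10 µg/mL wells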
XBP1 UPR conf = confirmation of adaptive unfolded protein response (XBP1) activators | shares compounds with XBP1 UPR activ | CHO-XBP1 IRE1-XBP1 luciferase reporter, luminescence | activation, % at 20 µM | 1,000 tested, 63% active;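 active means reporter signal at least 30% of the positive control's activation in two or more of four replicate wells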;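 further: plate controls were DMSO negative control for no effect and tunicamycin 10 µg/mL positive control for full effect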
Starred values were filed as active, the others as inactive; . = no result given.

SMILES	CHOP inh	GAA850 FXN act	UPR CHOP act	XBP1 UPR activ	UPR CHOP confirm	XBP1 UPR conf
O=C(CN1CCOCC1)Nc1nc(-c2ccc3c(c2)CCN3S(=O)(=O)c2ccccc2)cs1	12	1	1	2	.	.
C[C@]1(CC/C(=C/CO)CO)[C@H](C=O)CC[C@@]23COC(=O)C2=CCC[C@@H]31	.	-1	.	.	.	.
Cc1ccc(OCCCN2C(=O)C(=O)c3cccc(C)c32)cc1	67	-2	-3	1	.	.
O=C(/C(=C\c1ccccc1)c1nc2ccccc2[nH]1)c1ccc(Cl)cc1	87*	-5	104*	53*	267*	8
CCCCNC(=O)c1ccc2nc(CC)c(N(C)Cc3cccs3)n2c1	.	-5	.	.	.	.
CCc1ccc(-c2cc(C(=O)N/N=C/c3ccccn3)[nH]n2)cc1	40	1	3	9	.	.
COc1cccc2sc(N3CCN(c4nc5ccccc5s4)CC3)nc12	80*	-3	88*	94*	42*	86*
COc1ccc(/C=N/n2c(=O)[nH]c3c([nH]c4ccc(C)cc43)c2=O)cc1CN1CCOCC1	4	0	.	.	.	.
CCOC(=O)Oc1ccc2oc(C)c(C(=O)OCCOC)c2c1	-24	2	2	1	.	.
O=C(C[C@@H]1C/C=C/CC[C@H](Cc2ccc(F)cc2)C(=O)OC[C@@H](Cc2ccccc2)NC1=O)N[C@H](CO)Cc1ccccc1	.	0	65*	152*	12	47*
CC1(C)CC(=O)C(=Cc2cn(-c3ccccc3)nc2-c2ccccc2)C(=O)C1	.	3	89*	16	184*	.
COc1ccc(C(=O)NC(C)c2ccccc2)cc1Br (configuration not stated)	8	-1	-2	-5	.	.
Cc1ccc(C)c(N=Cc2c(O)c3ccccc3oc2=O)c1	.	1	61*	55*	49*	46*
CCOC(=O)C1=C(c2ccccc2)O/C(=C(\C(=O)OC)C(F)(F)F)S1	48	0	-3	-1	.	.
C=CCOc1ccc2cccc(/C=N/NC(=O)c3cc4cc([N+](=O)[O-])ccc4s3)c2c1	52	-1	55*	47*	32	45*
CCOc1ccccc1N=Cc1c(O)c2ccccc2oc1=O	.	-2	162*	179*	120*	125*
CCOC(=O)c1ccc(-c2ccc(/C=N/NC(=O)CN(c3cccc(C)c3)S(C)(=O)=O)o2)cc1	79*	0	55*	115*	50*	48*
CCc1nc2c(OCC(=O)c3ccc(F)cc3)cccn2c1N(C)C(=O)C(C)C	.	-1	.	.	.	.
OC[C@@H]1CN(Cc2cccs2)C[C@H](n2cnc3c(NCc4ccncc4)ncnc32)O1	.	0	.	.	.	.
CCN(CC)C(=O)C1=C(C)N(CCCOC)C(=O)C(CC(=O)NCCCN(C)C)C1 (configuration not stated)	.	0	.	.	.	.
Cc1ccc(-n2ncc(N(C)C)c(Cl)c2=O)cc1	28	-1	-2	-5	.	.
CCOC(=O)CCCCCC(=O)Nc1ccc2c(c1)C(=O)N([C@H](C)CO)C[C@H](C)[C@H](CN(C)C(=O)C1CCCCC1)OCCCC[C@@H](C)O2	.	-1	.	.	.	.
C=CCn1c(NC(=O)c2ccccc2Cl)c(C#N)c2nc3ccccc3nc21	-16	-2	0	35*	.	-1
N#Cc1ccccc1Cn1cc(/C=C/[N+](=O)[O-])c2ccccc21	-20	-3	85*	1	5	.
COc1ccc(/C=C(\C#N)c2nc3ccccc3[nH]2)cc1O	.	5	4	3	.	.
CC(C)c1nnc(NC(=O)c2nc(S(=O)(=O)Cc3ccccc3)ncc2Cl)s1	.	-9	62*	-9	8	.
Cc1cc(F)cc(-c2cc(C(=O)NCC3CCCCC3)[nH]n2)c1	.	2	.	.	.	.
NC(=O)c1ccc(Cc2ncc(C(F)(F)F)cc2Cl)s1	5	0	-1	-1	.	.
Cc1cc(NC(=O)c2cncc(Br)c2)ccc1NC(=O)c1cc2ccccc2o1	.	-5	26	35*	.	81*
